# In ChEMBL document CHEMBL4130542, “Daedophamide, a Cytotoxic Cyclodepsipeptide from a Daedalopelta sp. Sponge Collected in Indonesia” (2017):
# How the values were obtained:
# Assay type in all cases: functional
# A549 = test: Cytotoxicity against human A549 cells after 48 hrs by sulforhodamine B assay; details: A549, 48 h; for CC50: read-out: LC50 (the source's name)
# Outline: (§1)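 Human carcinoma lines (A-549 lung, MDA-MB-231 breast adenocarcinoma, HT-29 colorectal, PSN-1 pancreas). Cell survival estimated with the NCI algorithm. Three dose-response parameters derived: GI50 (50% growth inhibition vs control cells), TGI (total growth inhibition vs control) and LC50 (50% cell death vs control). GI50 calculated by a literature procedure.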
# PSN1 = test: Cytotoxicity against human PSN1 cells after 48 hrs by sulforhodamine B assay; details: PSN1, 48 h; for CC50: read-out: LC50 (the source's name); outline: as §1
# HT-29 = test: Cytotoxicity against human HT-29 cells after 48 hrs by sulforhodamine B assay; details: HT-29, 48 h; for CC50: read-out: LC50 (the source's name); outline: as §1
# MDA-MB-231 = test: Cytotoxicity against human MDA-MB-231 cells after 48 hrs by sulforhodamine B assay; details: MDA-MB-231, 48 h; for CC50: read-out: LC50 (the source's name); outline: as §1
SMILES,GI50 (A549),TGI (A549),CC50 (A549),GI50 (PSN1),TGI (PSN1),CC50 (PSN1),GI50 (HT-29),TGI (HT-29),CC50 (HT-29),GI50 (MDA-MB-231),TGI (MDA-MB-231),CC50 (MDA-MB-231)
CO[C@H](C)[C@@H]1NC(=O)[C@H](CCC(N)=O)N(C)C(=O)[C@H](CC(C)C)NC(=O)[C@@H](CCCNC(=N)N)NC(=O)[C@@H](CO)NC(=O)[C@H](NC(=O)[C@@H](NC(=O)[C@H](O)[C@H](O)[C@H](CCCNC(=N)N)NC(=O)[C@@H](C)NC(=O)[C@H](C)[C@H](O)[C@H](C)C[C@H](C)CC(C)C)[C@@H](C)[C@@H](C)C(N)=O)[C@@H](C)OC(=O)[C@@H]2CCCCN2C(=O)[C@@H](CC(=O)O)NC1=O,400 nM,500 nM,700 nM,200 nM,300 nM,600 nM,600 nM,800 nM,1300 nM,300 nM,600 nM,900 nM
COc1cccc2c1C(=O)c1c(O)c3c(c(O)c1C2=O)C[C@@](O)(C(=O)CO)C[C@@H]3O[C@H]1C[C@H](N)[C@H](O)[C@H](C)O1 [DOXORUBICIN],200 nM,900 nM,> 17200 nM,200 nM,500 nM,3100 nM,300 nM,900 nM,> 17200 nM,200 nM,500 nM,2400 nM
